{"source": "ChEMBL document CHEMBL5649170", "about": "“Sustained microglial depletion with CSF1R inhibitor impairs parenchymal plaque development in an Alzheimer's disease model” (Nat Commun, 2019)", "key": {"[1]": {"test": "Drug concentration in wildtype mouse brain at 75 ppm administered as rodent chow starting from 1.5 months and measured after 5 months", "format": "ADME, tissue-based", "details": "route po, time 3.5 months, read-out: Ct", "summary_of_the_method": "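WT or 5xFAD mice were fed PLX3397 in AIN-76A chow at 600 ppm or 75 ppm from 1.5 to 5 months of age. Terminal brain and plasma drug concentrations were determined at study end.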"}, "[2]": {"test": "Effect on Hexb gene expression in wild type mouse hippocampus at 1200 ppm administered as rodent chow starting from 1.5 months and measured after 7 months by RNA-Seq analysis (reference value: 42.233 to 43.921 RPKM)", "format": "functional", "details": "route po, time 5.5 months, 4015 h"}, "[3]": {"test": "Prevention of Dynll1 gene downregulation in 5XFAD mouse hippocampus assessed as percent change in Reads Per kilo base per Million mapped reads at 1200 ppm administered as rodent chow starting from 1.5 months and measured after 7 months by RNA-Seq analysis (reference value: 79.087 to 86.108 %)", "format": "functional", "details": "route po, time 5.5 months, 4015 h"}, "Ephrin type-A receptor 2": {"biological_target": "Ephrin type-A receptor 2 (Homo sapiens, UniProt P29317)", "sequence (P29317 whole entry)": "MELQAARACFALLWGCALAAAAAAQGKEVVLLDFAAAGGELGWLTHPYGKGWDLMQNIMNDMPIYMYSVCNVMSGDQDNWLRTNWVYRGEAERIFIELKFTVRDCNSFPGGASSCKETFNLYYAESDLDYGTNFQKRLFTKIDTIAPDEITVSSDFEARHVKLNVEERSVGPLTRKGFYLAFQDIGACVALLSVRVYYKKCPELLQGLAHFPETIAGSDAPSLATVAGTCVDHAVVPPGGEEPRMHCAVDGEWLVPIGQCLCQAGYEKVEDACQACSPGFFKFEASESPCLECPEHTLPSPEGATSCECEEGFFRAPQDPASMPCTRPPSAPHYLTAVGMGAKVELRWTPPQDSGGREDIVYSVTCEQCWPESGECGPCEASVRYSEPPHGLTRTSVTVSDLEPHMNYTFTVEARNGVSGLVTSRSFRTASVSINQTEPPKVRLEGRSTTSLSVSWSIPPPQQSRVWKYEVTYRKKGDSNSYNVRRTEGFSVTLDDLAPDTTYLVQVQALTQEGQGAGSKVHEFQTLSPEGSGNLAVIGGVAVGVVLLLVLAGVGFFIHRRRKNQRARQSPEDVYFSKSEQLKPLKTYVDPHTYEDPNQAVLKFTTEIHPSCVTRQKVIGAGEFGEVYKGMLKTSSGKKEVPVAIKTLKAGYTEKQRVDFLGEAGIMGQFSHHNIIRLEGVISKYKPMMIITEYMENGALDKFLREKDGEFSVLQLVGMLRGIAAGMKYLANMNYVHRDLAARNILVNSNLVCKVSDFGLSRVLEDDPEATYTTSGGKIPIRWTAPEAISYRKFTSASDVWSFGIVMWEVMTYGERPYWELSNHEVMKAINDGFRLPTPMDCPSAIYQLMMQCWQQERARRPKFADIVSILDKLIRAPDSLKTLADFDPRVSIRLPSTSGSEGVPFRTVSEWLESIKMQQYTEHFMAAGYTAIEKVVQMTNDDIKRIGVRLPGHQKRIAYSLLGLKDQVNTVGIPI", "test": "Inhibition of EPHA2 (unknown origin)"}, "[4]": {"test": "Effect on Ctsz gene expression in 5XFAD mouse thalamus at 1200 ppm administered as rodent chow starting from 1.5 months and measured after 7 months by RNA-Seq analysis (reference value: 23.715 to 34.765 RPKM)", "format": "functional", "details": "route po, time 5.5 months, 4015 h"}, "AMPK alpha2/beta1/gamma1": {"biological_target": "AMPK alpha2/beta1/gamma1 (Homo sapiens, UniProt P54619+P54646+Q9Y478)", "sequence (P54646 whole entry)": "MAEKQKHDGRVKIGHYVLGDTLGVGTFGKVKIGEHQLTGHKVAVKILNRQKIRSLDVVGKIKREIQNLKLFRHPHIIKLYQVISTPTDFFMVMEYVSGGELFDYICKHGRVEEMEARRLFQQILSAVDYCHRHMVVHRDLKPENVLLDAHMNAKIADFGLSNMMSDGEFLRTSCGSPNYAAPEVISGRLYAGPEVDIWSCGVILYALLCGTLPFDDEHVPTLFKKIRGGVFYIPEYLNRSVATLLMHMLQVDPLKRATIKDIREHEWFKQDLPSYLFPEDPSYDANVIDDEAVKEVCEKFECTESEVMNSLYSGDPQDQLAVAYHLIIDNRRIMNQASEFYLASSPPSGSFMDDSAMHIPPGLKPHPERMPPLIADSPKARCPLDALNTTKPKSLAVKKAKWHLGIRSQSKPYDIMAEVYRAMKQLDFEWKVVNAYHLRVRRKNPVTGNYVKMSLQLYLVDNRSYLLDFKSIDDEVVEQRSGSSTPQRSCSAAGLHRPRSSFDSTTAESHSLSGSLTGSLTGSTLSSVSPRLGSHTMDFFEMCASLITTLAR", "sequence (P54619 whole entry)": "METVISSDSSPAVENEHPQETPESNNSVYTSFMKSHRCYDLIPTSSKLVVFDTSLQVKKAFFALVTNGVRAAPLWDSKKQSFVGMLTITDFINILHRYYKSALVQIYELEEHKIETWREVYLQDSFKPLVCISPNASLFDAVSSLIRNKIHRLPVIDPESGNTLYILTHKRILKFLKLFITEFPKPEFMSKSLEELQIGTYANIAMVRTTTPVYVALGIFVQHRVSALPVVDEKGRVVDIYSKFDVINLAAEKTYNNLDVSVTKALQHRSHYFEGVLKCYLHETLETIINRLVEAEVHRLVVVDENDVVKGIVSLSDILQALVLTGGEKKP", "sequence (Q9Y478 whole entry)": "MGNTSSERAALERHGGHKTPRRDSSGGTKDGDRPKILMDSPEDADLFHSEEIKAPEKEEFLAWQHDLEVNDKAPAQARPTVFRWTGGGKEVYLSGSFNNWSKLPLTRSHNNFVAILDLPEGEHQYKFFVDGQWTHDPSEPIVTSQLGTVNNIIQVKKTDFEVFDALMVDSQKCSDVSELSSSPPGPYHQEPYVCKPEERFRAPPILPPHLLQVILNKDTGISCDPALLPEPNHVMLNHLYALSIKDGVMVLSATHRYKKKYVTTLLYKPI", "test": "Inhibition of AMPK_A2/B1/G1 (unknown origin)", "format": "protein-complex assay"}, "Mus musculus [5]": {"tested_on": "Mus musculus", "test": "Antialzheimer activity in wildtype mouse assessed as number of Iba positive cells per FOV in […] cortex at 1200 ppm administered as rodent chow starting from 1.5 months and measured after 7 months (reference value: 322 to 632)", "format": "functional", "details": "route po, time 5.5 months, 4015 h"}, "[6]": {"test": "Effect on Ctsd gene expression in wild type mouse hippocampus at 1200 ppm administered as rodent chow starting from 1.5 months and measured after 7 months by RNA-Seq analysis (reference value: 111.753 to 176.402 RPKM)", "format": "functional", "details": "route po, time 5.5 months, 4015 h"}, "[7]": {"test": "Drug concentration in 5XFAD mouse plasma at 1200 ppm administered as rodent chow for 10 to 24 weeks", "format": "ADME, cell-free", "details": "po, time 10-24 weeks", "summary_of_the_method": "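WT or 5xFAD mice were started at 1.5 months of age on PLX5622 formulated at 1200 ppm in AIN-76A chow, with control chow as comparison. Feeding ran for 10 or 24 weeks. Terminal plasma and brain drug levels were then measured. Groups were sex-balanced and compared by two-tailed independent t-test.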"}, "[8]": {"biological_target": "Mitogen-activated protein kinase 12 (Homo sapiens, UniProt P53778)", "sequence (P53778 whole entry)": "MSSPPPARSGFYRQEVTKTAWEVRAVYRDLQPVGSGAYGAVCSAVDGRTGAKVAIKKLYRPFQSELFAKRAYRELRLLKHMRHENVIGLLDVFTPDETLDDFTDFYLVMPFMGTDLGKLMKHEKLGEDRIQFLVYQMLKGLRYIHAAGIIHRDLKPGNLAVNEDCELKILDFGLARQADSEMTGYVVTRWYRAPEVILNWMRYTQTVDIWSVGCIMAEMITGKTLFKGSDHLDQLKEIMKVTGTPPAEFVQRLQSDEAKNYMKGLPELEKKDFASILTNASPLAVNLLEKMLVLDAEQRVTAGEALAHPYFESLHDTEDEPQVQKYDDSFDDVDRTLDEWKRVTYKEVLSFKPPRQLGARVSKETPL", "test": "Inhibition of MAPK12 (unknown origin)"}, "Mus musculus [9]": {"tested_on": "Mus musculus", "test": "(§1) Antialzheimer activity in 5XFAD mouse assessed as iron reactivity by measuring hemosiderin intensity of prussian blue staining in retro spinal cortex at 1200 ppm administered as rodent chow starting from 1.5 months and measured after 4 months by confocal microscopic analysis (reference value: 0.1 to 8.816 a.u.)", "format": "functional", "details": "route po, time 2.5 months, 1825 h", "summary_of_the_method": "(§2)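 Wild-type or 5xFAD mice fed PLX5622 (1200 ppm) in AIN-76A chow from 1.5 months of age, examined in 4- and 7-month-old cohorts. Brain sections stained with a Prussian blue kit per kit instructions to detect iron deposits (microbleeds).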"}, "Mus musculus [10]": {"tested_on": "Mus musculus", "test": "Antialzheimer activity in 5XFAD mouse assessed as number of S100bteta positive cells per FOV in retro spinal cortex at 1200 ppm administered as rodent chow for 10 to 24 weeks by immunolabelling based confocal microscopic analysis (reference value: 320 to 427)", "format": "functional", "details": "route po, time 10-24 weeks"}, "[11]": {"test": "Prevention of Rnf217 gene downregulation in 5XFAD mouse hippocampus assessed as percent change in Reads Per kilo base per Million mapped reads at 1200 ppm administered as rodent chow starting from 1.5 months and measured after 7 months by RNA-Seq analysis (reference value: 66.726 to 80.840 %)", "format": "functional", "details": "route po, time 5.5 months, 4015 h"}, "[12]": {"biological_target": "Receptor tyrosine-protein kinase erbB-2 (Homo sapiens, UniProt P04626)", "sequence (P04626 whole entry)": "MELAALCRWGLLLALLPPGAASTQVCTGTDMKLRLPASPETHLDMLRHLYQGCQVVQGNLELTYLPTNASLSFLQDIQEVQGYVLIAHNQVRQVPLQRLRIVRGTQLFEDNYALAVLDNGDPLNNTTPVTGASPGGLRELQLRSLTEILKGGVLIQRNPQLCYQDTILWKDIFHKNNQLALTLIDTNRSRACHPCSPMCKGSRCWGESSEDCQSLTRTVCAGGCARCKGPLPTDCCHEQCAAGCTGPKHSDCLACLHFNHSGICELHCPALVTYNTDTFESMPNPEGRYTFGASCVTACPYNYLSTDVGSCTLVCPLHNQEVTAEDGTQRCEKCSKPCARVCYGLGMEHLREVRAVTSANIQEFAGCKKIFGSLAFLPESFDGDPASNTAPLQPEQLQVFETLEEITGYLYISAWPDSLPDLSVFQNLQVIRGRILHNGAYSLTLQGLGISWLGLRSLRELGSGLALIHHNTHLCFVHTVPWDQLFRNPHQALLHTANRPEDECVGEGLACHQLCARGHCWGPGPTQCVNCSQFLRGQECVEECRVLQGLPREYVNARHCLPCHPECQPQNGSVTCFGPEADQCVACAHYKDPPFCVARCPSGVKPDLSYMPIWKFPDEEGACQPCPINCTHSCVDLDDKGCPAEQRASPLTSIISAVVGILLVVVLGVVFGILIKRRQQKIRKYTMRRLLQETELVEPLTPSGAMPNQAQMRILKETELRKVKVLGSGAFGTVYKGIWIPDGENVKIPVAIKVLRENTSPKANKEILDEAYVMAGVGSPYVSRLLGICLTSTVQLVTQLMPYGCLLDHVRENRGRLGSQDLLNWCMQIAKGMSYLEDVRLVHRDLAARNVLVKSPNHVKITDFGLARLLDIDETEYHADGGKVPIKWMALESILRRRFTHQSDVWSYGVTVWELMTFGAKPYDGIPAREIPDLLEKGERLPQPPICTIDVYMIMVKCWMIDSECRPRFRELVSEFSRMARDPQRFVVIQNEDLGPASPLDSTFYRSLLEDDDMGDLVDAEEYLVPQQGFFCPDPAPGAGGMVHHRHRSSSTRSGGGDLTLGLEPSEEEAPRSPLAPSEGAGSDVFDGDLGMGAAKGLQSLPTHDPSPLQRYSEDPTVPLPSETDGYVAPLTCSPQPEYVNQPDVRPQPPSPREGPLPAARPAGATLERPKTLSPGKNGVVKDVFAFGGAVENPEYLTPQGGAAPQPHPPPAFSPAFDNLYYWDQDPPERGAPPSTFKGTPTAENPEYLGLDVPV", "test": "Inhibition of ERBB2 (unknown origin)"}, "Mus musculus [13]": {"tested_on": "Mus musculus", "test": "Antialzheimer activity in 5XFAD mouse assessed as average diameter of claudin-5 blood vessels in Thio-S negative retro spinal cortex at 1200 ppm administered as rodent chow starting from 1.5 months and measured after 4 months by immunolabeling analysis", "format": "functional", "details": "route po, time 2.5 months, 1825 h"}, "Mus musculus [14]": {"tested_on": "Mus musculus", "test": "as §1, with “thalamus” for “retro spinal cortex”, “4.094” for “8.816”", "format": "functional", "details": "route po, time 2.5 months, 1825 h", "summary_of_the_method": "as §2"}, "[15]": {"test": "Volume of distribution at steady state in monkey at 1.35 mg/kg, iv administered as single dose", "format": "ADME, organism-based, Macaca mulatta", "details": "rhesus monkey, in vivo, read-out: Vdss"}, "[16]": {"biological_target": "Inhibitor of nuclear factor kappa-B kinase subunit beta (Homo sapiens, UniProt O14920)", "test": "Inhibition of IKBKB (unknown origin)"}, "[17]": {"test": "AUC (0 to infinity) in male rat at 45 mg/kg, po administered as single dose via gavage", "format": "ADME, organism-based", "details": "in vivo"}, "[18]": {"biological_target": "Cyclin-dependent kinase 5/CDK5 activator 1 (Homo sapiens, UniProt Q00535)", "sequence (Q00535 whole entry)": "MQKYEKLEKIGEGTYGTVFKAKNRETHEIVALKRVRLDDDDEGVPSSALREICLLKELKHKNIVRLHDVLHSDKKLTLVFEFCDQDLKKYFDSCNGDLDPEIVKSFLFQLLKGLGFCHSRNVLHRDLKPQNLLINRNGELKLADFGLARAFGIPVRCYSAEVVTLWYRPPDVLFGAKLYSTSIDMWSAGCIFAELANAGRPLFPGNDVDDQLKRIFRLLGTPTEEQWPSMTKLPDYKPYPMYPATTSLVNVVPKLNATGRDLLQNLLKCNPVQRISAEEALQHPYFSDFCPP", "sequence (Q15078 whole entry, further chain)": "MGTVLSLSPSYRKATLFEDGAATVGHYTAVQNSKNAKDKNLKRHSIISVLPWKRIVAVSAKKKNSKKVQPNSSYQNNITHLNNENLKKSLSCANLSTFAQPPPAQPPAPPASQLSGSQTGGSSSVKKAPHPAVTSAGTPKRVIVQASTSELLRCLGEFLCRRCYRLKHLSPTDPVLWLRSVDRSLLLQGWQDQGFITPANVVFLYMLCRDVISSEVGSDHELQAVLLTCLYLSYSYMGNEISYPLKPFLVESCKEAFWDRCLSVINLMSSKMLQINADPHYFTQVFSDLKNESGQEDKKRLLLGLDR", "test": "Inhibition of CDK5_p35 (unknown origin)", "format": "protein-complex assay"}, "[19]": {"test": "Effect on Itgax gene expression in 5XFAD mouse cortex at 1200 ppm administered as rodent chow starting from 1.5 months and measured after 7 months by RNA-Seq analysis (reference value: 1.746 to 3.999 RPKM)", "format": "functional", "details": "route po, time 5.5 months, 4015 h"}, "[20]": {"test": "Cmax in female rat at 45 mg/kg, po administered as single dose via gavage", "format": "ADME, organism-based", "details": "in vivo"}, "Mus musculus [21]": {"tested_on": "Mus musculus", "test": "Antialzheimer activity in 5XFAD mouse assessed as percent change in claudin-5 intensity of Thio-S negative thalamus at 1200 ppm administered as rodent chow starting from 1.5 months and measured after 4 months by immunolabeling analysis relative to control", "format": "functional", "details": "route po, time 2.5 months, 1825 h"}, "[22]": {"test": "Toxicity in wildtype mouse assessed as number of triads at 1200 ppm administered as rodent chow for 10 to 24 weeks by Y-maze test (reference value: 4 to 9)", "details": "in vivo, po, time 10-24 weeks"}, "Mus musculus [23]": {"tested_on": "Mus musculus", "test": "Antialzheimer activity in 5XFAD mouse assessed as reduction in plaque formation by measuring average plaque volume in somatosensory cortex at 1200 ppm administered as rodent chow starting from 1.5 months and measured after 4 months by immunolabeling based confocal microscopic analysis", "format": "functional", "details": "route po, time 2.5 months, 1825 h"}, "[24]": {"test": "Effect on Cst7 gene expression in wild type mouse thalamus at 1200 ppm administered as rodent chow starting from 1.5 months and measured after 7 months by RNA-Seq analysis (reference value: 0 to 1.803 RPKM)", "format": "functional", "details": "route po, time 5.5 months, 4015 h"}, "[25]": {"biological_target": "Serine/threonine-protein kinase PLK3 (Homo sapiens, UniProt Q9H4B4)", "sequence (Q9H4B4 whole entry)": "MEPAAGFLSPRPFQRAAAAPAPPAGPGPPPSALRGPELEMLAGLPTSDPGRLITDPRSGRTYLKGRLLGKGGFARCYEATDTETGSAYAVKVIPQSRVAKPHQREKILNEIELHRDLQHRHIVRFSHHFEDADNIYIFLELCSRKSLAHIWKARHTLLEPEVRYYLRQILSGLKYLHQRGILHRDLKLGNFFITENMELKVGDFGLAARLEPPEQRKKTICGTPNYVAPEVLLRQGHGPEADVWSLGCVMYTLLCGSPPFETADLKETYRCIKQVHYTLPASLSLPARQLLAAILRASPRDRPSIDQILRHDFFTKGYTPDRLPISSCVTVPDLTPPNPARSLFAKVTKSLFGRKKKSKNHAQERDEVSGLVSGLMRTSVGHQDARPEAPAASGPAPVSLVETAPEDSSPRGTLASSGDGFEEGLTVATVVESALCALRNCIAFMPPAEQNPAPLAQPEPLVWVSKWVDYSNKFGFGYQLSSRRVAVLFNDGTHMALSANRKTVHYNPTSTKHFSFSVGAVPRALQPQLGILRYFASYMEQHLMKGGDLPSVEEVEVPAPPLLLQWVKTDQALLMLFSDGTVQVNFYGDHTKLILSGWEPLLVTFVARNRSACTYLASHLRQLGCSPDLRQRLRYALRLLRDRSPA", "test": "Inhibition of PLK3 (unknown origin)"}, "Mus musculus [26]": {"tested_on": "Mus musculus", "test": "Antialzheimer activity in 5XFAD mouse assessed as number of Thio-S positive plaques per FOV in retro spinal cortex at 1200 ppm administered as rodent chow starting from 1.5 months and measured after 7 months by Thio-S staining based confocal microscopic analysis (reference value: 52 to 140)", "format": "functional", "details": "route po, time 5.5 months, 4015 h"}, "[27]": {"biological_target": "Serine/threonine-protein kinase PAK 5 (Homo sapiens, UniProt Q9P286)", "test": "Inhibition of PAK7 (unknown origin)"}}, "data": [{"molecule": "FC(F)(F)c1ccc(CNc2ccc(Cc3c[nH]c4ncc(Cl)cc34)cn2)cn1", "note": "[PEXIDARTINIB]", "values": [{"measurement": "concentration at 2555 h", "setting": "[1]", "result": 0.3, "unit": "µM"}]}, {"molecule": "COc1ncc(F)cc1CNc1ccc(Cc2c[nH]c3ncc(C)cc23)c(F)n1", "note": "[PLX-5622]", "values": [{"measurement": "Activity", "setting": "[2]", "result": 10.009, "unit": "RPKM"}, {"measurement": "Activity", "setting": "[3]", "result": 96.141, "unit": "%"}, {"measurement": "IC50", "setting": "Ephrin type-A receptor 2", "result": "> 1000", "unit": "nM"}, {"measurement": "Activity", "setting": "[4]", "result": 13.618, "unit": "RPKM"}, {"measurement": "IC50", "setting": "AMPK alpha2/beta1/gamma1", "result": "> 1000", "unit": "nM"}, {"measurement": "Activity", "setting": "Mus musculus [5]", "result": 0}, {"measurement": "Activity", "setting": "[6]", "result": 89.626, "unit": "RPKM"}, {"measurement": "concentration", "setting": "[7]", "result": 13.5, "unit": "µM"}, {"measurement": "IC50", "setting": "[8]", "result": "> 1000", "unit": "nM"}, {"measurement": "Flu intensity", "setting": "Mus musculus [9]", "result": 6.682, "unit": "a.u."}, {"measurement": "Activity", "setting": "Mus musculus [10]", "result": 288}, {"measurement": "Activity", "setting": "[11]", "result": 95.371, "unit": "%"}, {"measurement": "IC50", "setting": "[12]", "result": "> 1000", "unit": "nM"}, {"measurement": "Activity", "setting": "Mus musculus [13]", "result": 1.786, "unit": "um"}, {"measurement": "Flu intensity", "setting": "Mus musculus [14]", "result": 0.249, "unit": "a.u."}, {"measurement": "Vd", "setting": "[15]", "result": 1.6, "unit": "L/kg"}, {"measurement": "IC50", "setting": "[16]", "result": "> 1000", "unit": "nM"}, {"measurement": "AUC(0-inf)", "setting": "[17]", "result": 99600, "unit": "ng·h/mL"}, {"measurement": "IC50", "setting": "[18]", "result": "> 1000", "unit": "nM"}, {"measurement": "Activity", "setting": "[19]", "result": 0.086, "unit": "RPKM"}, {"measurement": "Cmax", "setting": "[20]", "result": 15600, "unit": "ng/mL"}, {"measurement": "Activity", "setting": "Mus musculus [21]", "result": 91.327, "unit": "%"}, {"measurement": "Activity", "setting": "[22]", "result": 3}, {"measurement": "Activity", "setting": "Mus musculus [23]", "result": 1533.351, "unit": "um3"}, {"measurement": "Activity", "setting": "[24]", "result": 0, "unit": "RPKM"}, {"measurement": "IC50", "setting": "[25]", "result": "> 1000", "unit": "nM"}, {"measurement": "Activity", "setting": "Mus musculus [26]", "result": 17}, {"measurement": "IC50", "setting": "[27]", "result": "> 1000", "unit": "nM"}]}]}
